A word on the CC50: it is the concentration at which the toxic effect on the cells reaches its halfway point. Higher therefore signals lower toxicity to the cells. Broadly, the EC50 is the concentration that produces a half-maximal response.

Molecules are shown by their SMILES. “And” between values parts separate entries of the source, which are not always exact repeats. Equal entries are not always repeated. Bounds are passed on as bounds.

For assay [1], the system named is MT4. The experiment in a line: Selectivity index (ratio CC50/EC50) in MT-4 cells is measured. Format: functional. Put shortly: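 Ratio of CC50 to EC50, both from MT-4 cultures read after 5 days by trypan blue viable-cell counts. CC50 is the concentration reducing mock-infected MT-4 cell number by 50%. EC50 comes from HIV-infected MT-4 cells (100 CCID50 per mL, 5 × 10^5 cells/mL).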

The test system of assay [2] is MT4. Description: Concentration required for 50% of cell death on MT-4 cell lines. Format: functional, Homo sapiens. Put shortly:
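Mock-infected MT-4 cells (5 × 10^5 cells/mL) in fresh culture medium, mixed in microtiter wells with dilutions of test compound. After 5 days, viable cells counted by trypan blue staining. CC50 taken as the compound concentration that reduces the number of mock-infected MT-4 cells by 50%.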

The subject of assay [3] is CCRF-CEM. Description: Effective concentration against HIV-1 induced cytopathicity in CEM cells. Conditions: Homo sapiens. The class given is functional, cell-based. Put shortly: (§1)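 CEM cells at 5 × 10^5 cells/mL in fresh medium, infected with HIV-1 or HIV-2 at 100 CCID50 per mL of suspension, then mixed 1:1 with serial compound dilutions. Virus-induced syncytia were counted microscopically after 4 days. EC50 is the concentration reducing syncytium number by 50%.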
(Damage to the host cells serves as the signal in cytopathic effect assays.)

For assay [4], the system named is CCRF-CEM. Description: Effective concentration against HIV-2 induced cytopathicity in CEM cells. Conditions: Homo sapiens. The class given is functional, cell-based. Put shortly: as §1
The subject of assay [5] is Human immunodeficiency virus. Description: Effective concentration against HIV-1 induced cytopathicity in MT-4 cells. The class given is functional, organism-based, MT4. Put shortly: (§2)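 MT-4 cells at 5 × 10^5 cells/mL, infected with HIV-1 or HIV-2 at 100 CCID50 per mL, then mixed 1:1 with serial compound dilutions. After 5 days, viable cells in infected and mock-infected cultures were counted by trypan blue exclusion. EC50 is the concentration giving a 50% reduction in virus-induced loss of viable cells.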

In assay [6] the test system is MT4. Description: Effective concentration against HIV-2 induced cytopathicity in MT-4 cells. Format: functional, cell-based. Conditions: Homo sapiens. Put shortly: as §2
The mark [7] stands for this setting: Human immunodeficiency virus 1, MT4.

In the case of `CCc1cn([C@@H]2O[C@H](CO[Si](C)(C)C(C)(C)C)[C@@]3(OS(=O)(=O)C=C3N)[C@H]2O[Si](C)(C)C(C)(C)C)c(=O)[nH]c1=O`, the Selectivity index in the assay with MT4 [1] was 88. Besides, the 50% cytotoxic concentration (CC50) in the assay with MT4 [2] was 5.3 µM.
Turning to `CC(C)(C)[Si](C)(C)OC[C@H]1O[C@@H](n2ccc(=O)[nH]c2=O)[C@H](O[Si](C)(C)C(C)(C)C)C12OS(=O)(=O)C=C2N` (some centres undefined), the Selectivity index with MT4 [1] worked out at 74. This compound also had a CC50 with MT4 [2] of 14 µM.
With `Cc1cn([C@@H]2O[C@H](CO[Si](C)(C)C(C)(C)C)C3(OS(=O)(=O)C=C3N)[C@H]2O[Si](C)(C)C(C)(C)C)c(=O)[nH]c1=O` (some centres undefined), in the assay on MT4 [1], the Selectivity index is 217. The results for the 50% effective concentration (EC50) with CCRF-CEM [3] and in the assay on CCRF-CEM [4] were 0.044 µM and over 7 µM, respectively. Half-maximal cytotoxicity in the assay with MT4 [2] (CC50) was put at 13 µM.
For `Cc1cn([C@@H]2O[C@H](CO[Si](C)(C)C(C)(C)C)[C@@]3(OS(=O)(=O)C=C3N)[C@H]2O[Si](C)(C)C(C)(C)C)c(=O)nc1N`, the Selectivity index with MT4 [1] came to 250. Moreover, the figures for the concentration for a half-maximal effect (EC50) in the assay on CCRF-CEM [3] and with CCRF-CEM [4] were 0.05 µM and over 13.5 µM, respectively. The compound also yielded a CC50 in the assay on MT4 [2] of 30 µM.
As for `CC(C)(C)[Si](C)(C)OC[C@H]1O[C@@H](n2ccc(N)nc2=O)[C@H](O[Si](C)(C)C(C)(C)C)[C@]12OS(=O)(=O)C=C2N`, the Selectivity index in the assay with MT4 [1] is on record as 460. Also, the EC50 with CCRF-CEM [3] is 1.39 µM; in the assay with CCRF-CEM [4], over 350 µM. In the assay on MT4 [2], this compound registered a CC50 of over 350 µM.
`CC(C)(C)[Si](C)(C)OC[C@H]1O[C@@H](n2cc(Br)c(=O)[nH]c2=O)[C@H](O[Si](C)(C)C(C)(C)C)[C@]12OS(=O)(=O)C=C2N`: the Selectivity index in the assay on MT4 [1] worked out at 11. Moreover, in assay [5] (mt4), the EC50 was 0.32 µM and > 2.4 µM. The compound also returned a CC50 with MT4 [2] of 3.6 µM.
Regarding `CNc1nc(=O)n([C@@H]2O[C@H](CO[Si](C)(C)C(C)(C)C)[C@@]3(OS(=O)(=O)C=C3N)[C@H]2O[Si](C)(C)C(C)(C)C)cc1C`, the Selectivity index with MT4 [1] is 217. Besides, the 50% effective concentration (EC50) was 0.11 µM with CCRF-CEM [3] and over 33 µM with CCRF-CEM [4]. For the same compound, the CC50 in the assay on MT4 [2] was determined as 26 µM.
For `CC(C)(C)[Si](C)(C)OC[C@H]1O[C@@H]2[C@H](O[Si](C)(C)C(C)(C)C)[C@]13OS(=O)(=O)C=C3Nc1cc(=O)[nH]c(=O)n12`, the Selectivity index with MT4 [1] amounted to 2.7. Further, the EC50 in assay [5] (mt4) was 5.9 µM and > 12 µM. Besides, the CC50 with MT4 [2] was determined as 16 µM.
For `CC(C)(C)[Si](C)(C)OC[C@H]1O[C@@H](n2cc(I)c(=O)[nH]c2=O)[C@H](O[Si](C)(C)C(C)(C)C)[C@]12OS(=O)(=O)C=C2N`, in the assay with MT4 [1], the Selectivity index stood at 133. Besides, the EC50 in the assay on CCRF-CEM [3] is 0.03 µM; with CCRF-CEM [4], over 5.7 µM. For the same compound, half-maximal cytotoxicity in the assay on MT4 [2] (CC50) was put at 12 µM.
As for `CC(C)(C)[Si](C)(C)OC[C@H]1O[C@@H](n2cc(C(F)(F)F)c(=O)[nH]c2=O)[C@H](O[Si](C)(C)C(C)(C)C)[C@]12OS(=O)(=O)C=C2N`, the Selectivity index in the assay with MT4 [1] turned out to be 17. The EC50 in assay [5] (mt4) is 0.82 µM and > 6.2 µM; with CCRF-CEM [3], 0.77 µM; in the assay on CCRF-CEM [4], over 6.2 µM. Moreover, in the assay with MT4 [2], the CC50 came out at 14 µM.
As for `Cc1cn([C@@H]2O[C@H](CO[Si](C)(C)C(C)(C)C)[C@@]3(OS(=O)(=O)C=C3N)[C@H]2O[Si](C)(C)C(C)(C)C)c(=O)nc1N(C)C`, in the assay on MT4 [1], the Selectivity index worked out at 388. Moreover, the 50% effective concentration (EC50) in assay [5] (setting [7]) is 0.16 µM; with MT4 [6], over 32 µM. The compound further yielded a CC50 in the assay with MT4 [2] of 62 µM.
As for `CC(C)(C)[Si](C)(C)OC[C@H]1O[C@@H](n2c(C#N)cc(=O)[nH]c2=O)[C@H](O[Si](C)(C)C(C)(C)C)[C@]12OS(=O)(=O)C=C2N`, in the assay with MT4 [1], the Selectivity index is on record as 3. Further, the EC50 is 3.6 µM in assay [5] (setting [7]), 3.6 µM in assay [5] (mt4), 2.1 µM with CCRF-CEM [3] and over 6.6 µM with CCRF-CEM [4]. Besides, the CC50 in the assay with MT4 [2] came out at 11 µM.
As for `COC(=N)c1cc(=O)[nH]c(=O)n1[C@@H]1O[C@H](CO[Si](C)(C)C(C)(C)C)[C@@]2(OS(=O)(=O)C=C2N)[C@H]1O[Si](C)(C)C(C)(C)C`, in the assay with MT4 [1], the Selectivity index stood at 4.1. Besides, the concentration for a half-maximal effect (EC50) in assay [5] (mt4) was 2.7 µM and > 6.3 µM; with CCRF-CEM [3], 1.1 µM; in the assay with CCRF-CEM [4], over 6.3 µM. In addition, the midpoint of cytotoxicity in the assay with MT4 [2], the CC50, lay at 11 µM.
Take `CC(C)(C)[Si](C)(C)OC[C@H]1O[C@@H](n2cc(F)c(=O)[nH]c2=O)[C@H](O[Si](C)(C)C(C)(C)C)[C@]12OS(=O)(=O)C=C2N`: the Selectivity index with MT4 [1] was determined as 10. The EC50 in assay [5] (mt4) was 0.5 µM and > 1.3 µM; in the assay on CCRF-CEM [3], 0.34 µM; with CCRF-CEM [4], over 6.7 µM. The compound further showed a 50% cytotoxic concentration (CC50) in the assay on MT4 [2] of 5 µM.
Regarding `CNc1ccn([C@@H]2O[C@H](CO[Si](C)(C)C(C)(C)C)[C@@]3(OS(=O)(=O)C=C3N)[C@H]2O[Si](C)(C)C(C)(C)C)c(=O)n1`, the Selectivity index in the assay with MT4 [1] was 18. The EC50 in assay [5] (mt4) is 0.68 µM and > 6.8 µM; with CCRF-CEM [3], 3.38 µM; with CCRF-CEM [4], over 6.8 µM. The same compound gave a 50% cytotoxic concentration (CC50) in the assay on MT4 [2] of 12 µM.
On to `CN(C)c1ccn([C@@H]2O[C@H](CO[Si](C)(C)C(C)(C)C)[C@@]3(OS(=O)(=O)C=C3N)[C@H]2O[Si](C)(C)C(C)(C)C)c(=O)n1`, for which, in the assay on MT4 [1], the Selectivity index is 252. Moreover, the results for the half-maximal effective concentration (EC50) with CCRF-CEM [3] and in the assay on CCRF-CEM [4] were 0.75 µM and over 166 µM, respectively. In addition, the cytotoxic concentration (CC50) with MT4 [2] is over 166 µM.

The values above are taken from ChEMBL document CHEMBL1127327, “Novel series of TSAO-T derivatives. Synthesis and anti-HIV-1 activity of 4-, 5-, and 6-substituted pyrimidine analogues” (J Med Chem, 1994).
